# CHOP UPR activ: activators of apoptotic arm of unfolded protein response (CHOP); CHO-CHOP luciferase reporter, UPR activation, luminescence; percent of tunicamycin response over DMSO baseline; activation, % at 10 µM; 330,000 compounds, 0.34% hits; AID 449763;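 active means at 10 µM dose, activation of 40% or more, normalized to positive control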;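 further: 100% = tunicamycin at 10 µg/mL and 0% = DMSO alone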
#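 System: CHO-CHOP luciferase reporter cell line; amount: 500 cells/well; buffer or medium: F12 medium containing 10% fetal bovine serum; incubation: 6 h compound exposure at 37 °C after overnight seeding; measured by: luciferase luminescence after 10 min with Steady-Glo reagent; evaluation: % reporter activation, DMSO baseline versus tunicamycin full activation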
# VLA-4 inh: inhibition in a human VLA-4 binding assay; P13612; VLA-4 expressing cells, ligand binding flow cytometry; inhibition, % (about 7 µM as worked out from the volumes in the protocol); 330,000 compounds, 0.2% hits; in the data active means inhibition above about 50%
# Target sequence (P13612 whole entry, looked up): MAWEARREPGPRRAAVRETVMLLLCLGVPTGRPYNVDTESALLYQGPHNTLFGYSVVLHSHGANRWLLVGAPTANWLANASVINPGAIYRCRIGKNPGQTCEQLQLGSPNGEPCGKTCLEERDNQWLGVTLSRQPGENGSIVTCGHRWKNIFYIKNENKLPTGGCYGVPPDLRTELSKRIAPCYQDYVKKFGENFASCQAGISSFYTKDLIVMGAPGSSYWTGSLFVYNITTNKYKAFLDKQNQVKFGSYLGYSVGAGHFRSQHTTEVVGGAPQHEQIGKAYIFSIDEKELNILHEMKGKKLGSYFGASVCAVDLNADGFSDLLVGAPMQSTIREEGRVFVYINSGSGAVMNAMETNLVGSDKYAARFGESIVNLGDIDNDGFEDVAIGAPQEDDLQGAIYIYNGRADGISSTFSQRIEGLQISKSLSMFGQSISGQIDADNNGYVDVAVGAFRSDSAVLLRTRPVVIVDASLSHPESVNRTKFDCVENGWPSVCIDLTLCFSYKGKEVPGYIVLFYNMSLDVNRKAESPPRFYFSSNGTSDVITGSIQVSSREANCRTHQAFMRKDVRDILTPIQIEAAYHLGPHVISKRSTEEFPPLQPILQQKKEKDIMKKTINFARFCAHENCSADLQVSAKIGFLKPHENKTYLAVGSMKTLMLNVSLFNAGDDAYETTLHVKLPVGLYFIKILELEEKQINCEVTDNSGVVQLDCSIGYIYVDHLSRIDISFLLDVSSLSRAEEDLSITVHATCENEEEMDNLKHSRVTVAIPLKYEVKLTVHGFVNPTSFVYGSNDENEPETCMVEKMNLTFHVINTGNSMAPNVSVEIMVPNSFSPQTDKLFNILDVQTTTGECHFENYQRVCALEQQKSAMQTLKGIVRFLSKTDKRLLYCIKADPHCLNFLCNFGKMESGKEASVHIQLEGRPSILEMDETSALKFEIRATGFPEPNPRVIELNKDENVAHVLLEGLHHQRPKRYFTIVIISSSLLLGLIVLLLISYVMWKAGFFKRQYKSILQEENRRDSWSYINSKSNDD
# UPR XBP1 act: adaptive UPR (XBP1) activation. CHO-XBP1 luciferase reporter, IRE1-XBP1 UPR activation, luminescence; percent of tunicamycin response, DMSO as zero. activation, % at 20 µM. 330,000 compounds, 0.33% hits;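 active means versus positive control, 20 µM dose yields 30% or more activation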;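 further: 100% = tunicamycin at 10 µg/mL and 0% = DMSO only wells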
#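 Material: CHO-XBP1 cells stably carrying IRE1-XBP1-driven luciferase reporter | Medium: F12 with 10% serum | Compound dosing: 20 µM single concentration, DMSO 1% | Incubation: Overnight seeding at 37 °C, 6 h compound treatment at 37 °C | Detection: Steady-Glo luminescence read | Read-out basis: % activation of reporter signal versus tunicamycin and DMSO controls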
# CHOP inh: inhibitors of CHOP induction in ER stress response; CHO-K1 CHOP-promoter luciferase, tunicamycin-induced, 15-18 h; inhibition, % at 10 µM; 220,000 compounds, 3.8% hits; AID 2732;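 active means compounds that reduced the stress-induced luciferase reporter signal by more than about 70% of percent inhibition, limit read from the data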;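 further: 0% = tunicamycin plus vehicle and 100% = wells without tunicamycin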
# Beta2AR agonist: activates human beta-2 adrenergic receptor causing internalization; Am2.2-beta2AR cells, FAP receptor internalization, flow cytometry; response, % (concentration not given with the values); P07550; 340,000 compounds, 0.43% hits; AID 504454;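 active means response above a set limit, near 3 SD of response in nonfluorescent compounds, cut at about 42% in these data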
# Beta2AR ag CP1: agonists of human beta-2 adrenergic receptor; shares compounds with Beta2AR agonist; Am2.2-beta2AR cells, FAP surface receptor, flow cytometry; hits give low values; percent response (surface receptor), % at 10 µM; 1,100 compounds, 25% hits;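 active means surface receptor percent response at or below 58%, roughly 3 SD from nonfluorescent compounds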
# FAP fluor counter: flagged in Am2.2 fluorescence counterscreen for beta-2AR agonists; 1,100 tested, under 10 active; calls only at 10 µM; Am2.2 cells, FAP fluorogen flow cytometry; hits give low values; shares compounds with Beta2AR agonist;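 active means percent response below a set limit in fluorescence channel 1 and below 50% in channel 8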
# Starred values were filed as active, the others as inactive; i = inactive; x = no result shown. This excerpt belongs to a sample that is enriched for hits.
SMILES,CHOP UPR activ,VLA-4 inh,UPR XBP1 act,CHOP inh,Beta2AR agonist,Beta2AR ag CP1,FAP fluor counter
CC1=NS(=O)(=O)NC(C)(C)C1,x,x,x,x,-6,x,x
CCCCn1c(N)c(N(CC)C(=O)c2ccc3c(c2)S(=O)(=O)c2ccccc2C3=O)c(=O)[nH]c1=O,1,6,-1,18,55*,112,i
N#Cc1cc(-c2ccccc2)nnc1Oc1ccccc1Cl,0,4,4,38,57*,18*,i
O=C(OCC(=O)N1CCN(c2ccccc2)CC1)c1ccccc1NCCO,0,4,-1,x,4,x,x
O=C(O)c1ccc(N/N=C/c2cn(Cc3ccc(F)cc3)c3ccccc23)cc1,0,-7,-1,4,28,x,x
Cc1nn(C)cc1S(=O)(=O)N1CCN(c2ccccc2F)CC1,1,-13,-4,x,-10,x,x
CC(NCCC(c1ccccc1)c1ccccc1)c1ccccc1 (stereo not drawn),0,8,-4,12,25,84,i
C=CCn1c(CCNC(=O)c2cccs2)nnc1SCC(=O)Nc1cccc(Cl)c1C,-1,3,0,10,60*,60,i
CC(=O)N1c2ccccc2[C@@H](C)[C@@H]1C,-1,-9,0,x,1,x,x
COc1ccc(CNCCC(c2ccc(OC(C)C)cc2)c2ccccc2OC)cc1OC (stereo not drawn),-2,2,-5,x,12,105,i
CCCCNC(=O)C1CCC(CNc2nc(=S)[nH]c3ccccc23)CC1 (stereo not drawn),3,17,0,23,-9,x,x
COc1ccc2c(c1)CCC(C)N2C(=O)C(=O)c1c[nH]c2ccccc12 (stereo not drawn),1,7,0,14,-7,x,x
Cc1oc(CC(C)C)cc1C(=O)Nc1cccc2ccccc12,0,11,-1,49,43*,99,i
CN(CCOc1ccc(-c2ccn(S(=O)(=O)c3cccc4ccccc34)n2)cc1)c1ccccn1,-1,1,1,41,76*,39*,i
CCCCn1c(=N)n(CC(O)COc2cccc(C)c2)c2ccccc21 (stereo not drawn),0,10,2,40,46*,86,i
CN(C)C(CNC(=O)c1ccc(NC(=O)CC#N)cc1)c1ccccc1 (stereo not drawn),-1,9,3,12,47*,97,i
CC1CCCN(C(C(=O)Nc2ccc3c(c2)OCO3)c2ccccc2)C1 (stereo not drawn),0,36,-1,-4,26,86,i
Cn1c(=O)c2c(ncn2CC(=O)OCCCC(=O)c2ccc(Br)cc2)n(C)c1=O,5,-3,-2,x,-5,x,x
COc1cc(NC(=O)c2ccc(N)nc2)cc(C(=O)Nc2cccc(C(F)(F)F)c2)c1,1,9,2,-12,43*,67,i
CC(C)(C)OC(=O)N1CC2(CCCCC2)CC1Cc1ccc(C(F)(F)F)cc1 (stereo not drawn),x,x,x,x,x,100,i
COc1ccc(C(=O)N/N=C/c2ccc(OC)c(COc3ccc(F)cc3F)c2)cc1,0,5,-2,x,0,x,x
Cc1ccc(CNC(=O)c2ccc(Cl)c(S(=O)(=O)N3CCCCC3)c2)cc1,2,-8,-1,x,5,x,x
O=C(CSc1nc2ccccc2c(=O)n1-c1ccc(F)cc1F)c1c[nH]c2ccccc12,0,3,-2,-9,45*,112,i
COC(=O)NC1(C(F)(F)F)C(=O)Nc2c1c(=O)n(C)c(=O)n2C (stereo not drawn),0,44,-2,8,59*,106,i
S=c1nc(NCCc2ccccc2Cl)c2ccccc2[nH]1,2,26,7,x,-13,x,x
CC12CCC(O)CC1=CCC1C2CCC2(C)C(c3ccn[nH]3)CCC12 (stereo not drawn),x,x,x,x,44*,67,i
Cc1ccc(OCc2cc(C(=O)N(C)Cc3cnn(-c4ccccc4C)c3)no2)cn1,2,-17,0,x,100*,19*,i
